Assay results of several laboratories.
Lines come from different studies, so protocols differ.
Target: Proto-oncogene tyrosine-protein kinase Src (SRC, Homo sapiens, UniProt P12931)

CN(c1nccc(-c2cnn3ncccc23)n1)C1CC1  remaining binding (binding; 1 µM): 100%
Nc1c(C(=O)NCc2ccc(C(=O)NCCCC3CCCCC3)cc2)cnn1-c1ccccc1  remaining binding (cell-free assay; competition with immobilised ligand; 0.1 µM): 100%
F[C@@H]1CCN(c2nccc(-c3cnn4ncccc34)n2)C1  remaining binding (binding; 1 µM): 100%
O=C(NCCCN1CCOCC1)c1ccc(Nc2nccc(-c3cc4ccccc4s3)n2)cc1  remaining binding (binding; competition with immobilised ligand; 1 µM): 100%
N[C@@H]1CCN(c2nccc(-c3cnn4ncccc34)n2)C1  remaining binding (binding; 1 µM): 100%
O=C(Nc1c[nH]nc1C(=O)NC1CCNCC1)c1cc(F)cc(F)c1  remaining binding (binding; competition with immobilised ligand; 1 µM): 100%
C[C@@H]1CCN(c2nccc(-c3cnn4ncccc34)n2)C1  remaining binding (binding; 1 µM): 92%
O=C(c1ccc(Nc2ncc(Cl)c(-c3cc4ccccc4s3)n2)cc1)N1CCC(N2CCCC2)CC1  remaining binding (binding; competition with immobilised ligand; 1 µM): 62%
Cc1c[nH]c2nccc(Oc3c(F)cc(Nc4cc(Cl)nc(N)n4)cc3F)c12  remaining binding (cell-free assay; competition with immobilised ligand; 0.1 µM): 100%
c1cnn2ncc(-c3ccnc(N4CCC45COC5)n3)c2c1  remaining binding (binding; 1 µM): 100%
CC(C)(C)c1ccc(-c2nc(CBr)nn2-c2cccc(O)c2)cc1  remaining binding (cell-free assay; competition with immobilised ligand; 10 µM): 79%
COc1cnc(Nc2cccc(S(N)(=O)=O)c2)nc1N1CCN(c2ccccc2)CC1  remaining binding (binding; competition with immobilised ligand; 1 µM): 100%
CCN1CCN(Cc2ccc(C(=O)Nc3ccc(C)c(Oc4ccc5c(c4)CC(=O)N5)c3)cc2C(F)(F)F)CC1  remaining binding (binding; competition with immobilised ligand; 1 µM): 78%
CN(C(=O)c1ccccc1)c1cc(N(C)c2ccc3c(c2)CCc2ccc(C(=O)NCCN4CCOCC4)cc2C3=O)ccc1F  remaining binding (cell-free assay; competition with immobilised ligand; 1 µM): 98%
C[C@@H](c1ccc(-n2cnc3c(N)ncnc32)cc1)N1CCc2nn(C)c(Cc3ccccc3)c2C1=O  remaining binding (binding; competition with immobilised ligand; 0.1 µM): 98%
C[C@@H](c1cccc(C#N)c1)n1cc(Cl)cc(C(N)=O)c1=N  remaining binding (cell-free assay; competition with immobilised ligand; 1 µM): 99%
CN(C)c1ncc(F)c(-c2cnn3ncccc23)n1  remaining binding (binding; 1 µM): 79%
COc1cc(-c2cn(C3CCc4ccccc4N(CC(F)(F)F)C3=O)nn2)ccc1-n1ccc(C)n1 (stereo not shown)  remaining binding (cell-free assay; competition with immobilised ligand; 1 µM): 100%
C=CC(=O)N1CCC(C(=O)NCC(=O)N2CCN(c3nc(-c4cnc(N)nc4C(F)F)nc(N4CCOCC4)n3)CC2)CC1  remaining binding (binding; competition with immobilised ligand; 1 µM): 91%
CN([C@@H]1CCc2c(CC(=O)O)c3cc(S(C)(=O)=O)ccc3n2C1)S(=O)(=O)c1ccc(F)cc1  remaining binding (cell-free assay; competition with immobilised ligand; 1 µM): 96%
CN(CCCC(F)(F)F)c1nccc(-c2cnn3ncccc23)n1  remaining binding (binding; 1 µM): 100%
COc1ccc2c(O[C@@H]3C[C@H]4C(=O)N[C@]5(C(=O)O)CC5/C=C\CCCCC[C@H](NC(=O)OC5CCCC5)C(=O)N4C3)cc(-c3csc(NC(=O)C(C)C)n3)nc2c1C (stereo partly shown)  remaining binding (cell-free assay; competition with immobilised ligand; 1 µM): 100%
O=C(c1ccc(Nc2nccc(-c3cc4ccccc4s3)n2)cc1)N1CCC(N2CCCC2)CC1  remaining binding (binding; competition with immobilised ligand; 1 µM): 63%
CCOC(=O)c1cc2cc(-c3cc(C(=O)NCc4ccc(C(=O)O)cc4)nn3C)ccc2[nH]1  remaining binding (cell-free assay; competition with immobilised ligand; 0.1 µM): 93%
c1cncc(-c2cccc(Nc3nccc(NC4CCCCC4)n3)c2)c1  remaining binding (binding; competition with immobilised ligand; 10 µM): 2.2%
